# UPR XBP1 act – activators of adaptive arm of unfolded protein response (XBP1). hit rate 0.33% among 330,000. CHO-XBP1 luciferase reporter, IRE1-XBP1 UPR activation, luminescence; percent of tunicamycin response, DMSO as zero. activation, % at 20 µM;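 active = versus positive control, 20 µM dose yields 30% or more activation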
#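 Test system: CHO-XBP1 luciferase reporter cells | Buffer or medium: Serum-containing F12 medium, 10% FBS | Schedule: 6 h compound exposure at 37 °C, 5% CO2 | Detection: Steady-Glo luciferase glow luminescence, 10 min after reagent addition | Read-out basis: Activation, % of tunicamycin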
# B2AR ag – agonists of human beta-2 adrenergic receptor inducing internalization; response, % (no concentration beside the values); hit rate 0.43% among 340,000; Am2.2-beta2AR cells, FAP receptor internalization, flow cytometry;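 active = response above a set limit, near 3 SD of response in nonfluorescent compounds, cut at about 42% in these data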
# Target sequence (P07550 whole entry, looked up): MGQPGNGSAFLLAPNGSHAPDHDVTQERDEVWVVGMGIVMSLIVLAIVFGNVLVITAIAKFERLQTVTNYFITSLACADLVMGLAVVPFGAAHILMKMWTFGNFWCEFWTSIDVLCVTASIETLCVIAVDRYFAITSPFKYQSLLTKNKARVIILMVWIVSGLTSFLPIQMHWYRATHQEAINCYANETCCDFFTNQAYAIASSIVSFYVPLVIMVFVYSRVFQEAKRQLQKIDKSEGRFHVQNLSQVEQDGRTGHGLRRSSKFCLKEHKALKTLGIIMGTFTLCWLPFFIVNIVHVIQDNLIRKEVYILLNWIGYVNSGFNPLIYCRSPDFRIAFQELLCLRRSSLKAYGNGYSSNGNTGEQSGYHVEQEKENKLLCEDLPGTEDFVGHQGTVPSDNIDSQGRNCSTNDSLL
# VLA-4 inh – inhibition in a human VLA-4 binding assay; P13612; VLA-4 expressing cells, ligand binding flow cytometry; inhibition, % (about 7 µM as worked out from the volumes in the protocol); hit rate 0.2% among 330,000; in the data active = inhibition above about 50%
# CHOP inhibitor – inhibitors of CHOP induction in ER stress response; CHO-K1 CHOP-promoter luciferase, tunicamycin-induced, 15-18 h; inhibition, % at 10 µM; hit rate 3.8% among 220,000;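 active = compounds that reduced the stress-induced luciferase reporter signal by more than about 70% of percent inhibition, limit read from the data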
# UPR CHOP act – apoptotic UPR (CHOP) activation. AID 449763. activation, % at 10 µM. hit rate 0.34% among 330,000. CHO-CHOP luciferase reporter, luminescence; percent of tunicamycin response over DMSO baseline;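 active = at 10 µM dose, activation of 40% or more, normalized to positive control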
#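 Dosing – one dose, 10 µM in 0.5% DMSO · System – CHO-CHOP cells, stable luciferase reporter of PERK-eIF2a-CHOP signalling · Input – 500 cells/well · Control set – tunicamycin 10 µg/mL final as positive, DMSO-only wells as negative · Timing – 6 h compound treatment, 37 °C · Measure – % activation vs tunicamycin · Technique – luminescence read with Steady-Glo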
# Numbers stand for hits; i = inactive; nt = no result given. This excerpt belongs to a sample that is enriched for hits.
SMILES,UPR XBP1 act,B2AR ag,VLA-4 inh,CHOP inhibitor,UPR CHOP act
COc1ccccc1/C=C/C=C1\Oc2c(ccc(O)c2CN(C)C)C1=O,i,i,i,i,i
C=C1C(=O)[C@@]23[C@H](O)C[C@@H]4C(C)(C)CC[C@H](O)[C@@]4(C)[C@@H]2CC[C@@H]1[C@H]3O,i,46.0,i,98.5,i
CCN1CC(c2ccccc2)C(c2ccc(Cl)cc2)=N1 (centres undefined),i,i,i,79,i
C=CCn1c(=O)[nH]c2cc(C(=O)N3CCN(c4ccc(C(C)=O)cc4)CC3)ccc2c1=O,i,i,i,i,i
CCOC(=O)c1c(NC(=O)c2cc(C(C)C)on2)sc(C(C)=O)c1C,i,i,i,93.5,i
C[C@@]12C(=O)NCC(=O)N1[C@@H]1c3cc(Br)ccc3OC[C@@H]1[C@@H]2c1ccccc1,i,i,i,nt,i
COc1cccc(/C=N/N2CCN(c3ccncc3S(=O)(=O)N3CCCCC3)CC2)c1,i,75,i,i,i
CCCSc1ccc2nc(-c3ccccc3)cn2c1,i,i,i,86,i
COc1ccc(C(C(=O)NC2CCCC2)N(C(=O)c2snc(-c3ccc(F)cc3)c2N)c2ccc(F)cc2)cc1 (centres undefined),i,i,i,i,i
COc1ccc([N+](=O)[O-])cc1NC(=S)NC(NC(=O)C(c1ccccc1)c1ccccc1)C(Cl)(Cl)Cl (centres undefined),i,i,i,72.8,i
CC(=O)Nc1ccc(NC(=O)c2ccc(Cn3cc(Cl)cn3)cc2)cc1,i,i,i,92.1,i
COc1ccccc1CNC(=O)COC(=O)c1cc(=O)[nH]c2ccccc12,i,i,i,nt,i
N#C/C(=C\c1ccc(OCc2ccc(C(=O)O)cc2)cc1)C(=O)N1CCOCC1,i,i,i,82,i
CC(C)CCNc1nc2c(c(=O)n(Cc3cccc(F)c3)c(=O)n2C)n1C,i,i,i,70.8,i
c1ccc(CC2CCN(Cc3nc(-c4ccccc4)no3)CC2)cc1,i,i,i,92,i
CCOC1(OCC)C(c2ccc(N)cc2)C(C#N)(C#N)C1(OCC)OCC (centres undefined),i,i,i,88,i
CC(C)C(=O)N=c1sc2cc(F)cc(F)c2n1C,i,i,i,85,i
Cc1ccc(-c2n[nH]c(=S)nc2-c2ccc(C)cc2)cc1,nt,i,i,nt,nt
Cc1cc(C(=O)N/N=C/c2cc(Br)cc(Br)c2OC(=O)c2cccc(F)c2)n[nH]1,i,i,i,92.2,i
COc1ccc(C2c3c(-c4ccccc4O)n[nH]c3C(=O)N2Cc2ccco2)cc1OC (centres undefined),i,i,i,i,i
O=C(Nc1cc(F)cc(F)c1)c1sc(Cl)nc1-c1ccccc1,i,i,i,75.3,i
CCN(CC)c1nc(Oc2ccc(C(=O)OC)cc2)nc(N2CCOCC2)n1,i,i,i,85,i
C=CCSc1nc(C)c2cc(C)cc(C)c2n1,i,i,i,95.9,i
O=C(NC(=S)Nc1cccc(Cl)c1N1CCCCC1)c1cccs1,i,i,i,i,i
COc1ccc(OC)c(/C(O)=C/C(=O)C(=O)Nc2ccccc2OC)c1,i,i,i,75,i
SMILES,UPR XBP1 act,B2AR ag,VLA-4 inh,CHOP inhibitor,UPR CHOP act
C/C(=N\NC(=O)COc1ccc(C(C)(C)C)cc1)c1ccc2c(c1)OCCO2,i,i,i,i,i
CN1CCN(S(=O)(=O)c2cccc(C(=O)N3CCN(c4ccccc4)CC3)c2)CC1,i,i,i,nt,i
CC(=O)c1c(C)[nH]c(C(=O)COC(=O)Cc2ccccc2F)c1C,i,59,i,nt,i
NS(=O)(=O)c1cc(C(=O)OCC(=O)Nc2ccccc2[N+](=O)[O-])ccc1Cl,i,i,i,i,i
C[C@H]1CN([C@@H](C)CO)C(=O)Cc2cc(NC(=O)C3CC3)ccc2O[C@H]1CN(C)Cc1ccc(C(=O)O)cc1,i,i,i,nt,i
CCN(CC)S(=O)(=O)c1ccc(N2CCCCC2)c(NC(=O)/C(C#N)=C/c2ccc(OC)cc2)c1,i,i,i,i,i
CNS(=O)(=O)c1cccc(C(=O)OCc2cc(Cl)cc3c2OCOC3)c1,i,i,i,75,i
CCC(=O)c1cn(CC(=O)Nc2cc(C)ccc2C)c2ccccc12,i,i,i,nt,i
O=C(Cn1cc2c(n1)CCCC2)NC1CCN(Cc2ccccc2)CC1,i,i,i,82,i
O=C(COc1cc(Cl)c(Cl)cc1Cl)Nc1ccncc1,i,i,i,i,i
CCOc1ccc(-c2nc(N)ncc2-c2ccccc2)c(O)c1,i,i,i,90.8,i
Cc1ccc(C)c(Sc2ccc(NC(=O)CCN3C(=O)NC4(CCCC4)C3=O)cc2)c1,i,i,i,nt,i
C=CCOc1nc2c(c(=O)n(C)c(=O)n2C)n1Cc1ccc(Cl)cc1,i,i,i,82,i
COc1ccc(NC(=O)NC2(C)CCS(=O)(=O)C2)cc1 (centres undefined),i,i,nt,nt,i
Cc1ccc(C)c(NC(=S)NC(NC(=O)Cc2cccc3ccccc23)C(Cl)(Cl)Cl)c1 (centres undefined),47,i,i,79,52
CN1CCN(CCCNC(=O)c2ccc(/C=C3\Oc4ccccc4N(Cc4ccccc4F)C3=O)cc2)CC1,i,i,i,nt,i
Cc1cccc(C(=O)NCCNc2nc3cc(C)c(C)cc3cc2C)c1,i,i,i,76,i
COc1ccc(NC(=O)c2sc3nc(C)nc(N4CCOCC4)c3c2C)c(OC)c1,i,i,i,i,i
CC(C)CN(C(=O)CSc1nc2ccccc2[nH]1)C1CCS(=O)(=O)C1 (centres undefined),i,i,i,nt,i
CCc1ccc(OC)c(S(=O)(=O)NCc2cccs2)c1,i,i,i,nt,i
C=CC(N)CCC(=O)O (centres undefined),nt,nt,nt,91,nt
CC[C@@]12C(=O)N(c3ccc(OC)cc3)C(=O)N1[C@H](c1ccc(Cl)cc1)[C@@H]1C(=O)N(C3CCCCC3)C(=O)[C@@H]12,i,i,i,nt,i
CCC(=O)N1CCN(c2ccc(NC(=S)NC(=O)COc3ccccc3)cc2)CC1,i,i,i,i,i
CC(=O)c1ccccc1NC(=O)CSc1nnc(Cc2csc(C)n2)o1,i,i,i,nt,i
O=C(Nc1ccc(-c2cn3c(n2)SCC3)cc1)c1ccco1,i,i,i,i,i
Cc1ccccc1/C=N/Nc1nc2ccccc2[nH]1,i,i,i,i,i
O=C(c1cc2nc(-c3ccc(F)cc3)cc(C(F)(F)F)n2n1)N1CCCCC1c1cccnc1 (centres undefined),i,i,i,72.9,i
CCOc1nc(C)ccc1-c1noc(-c2cccnc2)n1,i,i,i,nt,i
O=C(COc1cccc(Cl)c1)N/N=C\c1cc2ccccc2nc1Cl,i,i,i,77.6,i
